Calls of active or inactive are those of the source. The calls are words filed in the database; no cut-off is given here.
Tests used:
[1] = system: Bacillus subtilis; assay: Antibacterial activity against Bacillus subtilis at 100 ug/ml after 24 hrs by agar well diffusion method; assay type: functional; conditions: for zone of inhibition at 100 µg/mL: read-out: DIZ
Summary of the method: (§1)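 Agar well diffusion. Nutrient plates swabbed with 24 h broth culture of the bacterium; 6 mm wells bored and loaded with DMSO solutions of compound (wells at 50 and 100 per well). Chloramphenicol positive control, DMSO negative control. Plates held 37 °C, 24 h; inhibition zone diameter (mm) measured, mean of duplicates.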

[2] = system: Klebsiella pneumoniae; assay: Antibacterial activity against Klebsiella pneumoniae at 50 ug/ml after 24 hrs by agar well diffusion method; assay type: functional; conditions: for zone of inhibition at 50 µg/mL: read-out: DIZ; summary of the method: as §1
[3] = system: Aspergillus niger; assay: Antifungal activity against Aspergillus niger at 100 ug/ml after 48 hrs by agar well diffusion method; assay type: functional; conditions: for zone of inhibition at 100 µg/mL: read-out: DIZ
Summary of the method: (§2)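 Fungal agar well diffusion. Plates swabbed with fungal culture, 6 mm wells filled with DMSO solutions of compound (50 and 100 per well). Ketoconazole positive and DMSO negative controls. Plates incubated 28 °C for 48 h; zone of inhibition diameter (mm) read, average of duplicates.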

[4] = system: Staphylococcus aureus; assay: Antibacterial activity against Staphylococcus aureus at 100 ug/ml after 24 hrs by agar well diffusion method; assay type: functional; conditions: for zone of inhibition at 100 µg/mL: read-out: DIZ; summary of the method: as §1
[5] = system: Aspergillus niger; assay: Antifungal activity against Aspergillus niger at 50 ug/ml after 48 hrs by agar well diffusion method; assay type: functional; conditions: for zone of inhibition at 50 µg/mL: read-out: DIZ; summary of the method: as §2
[6] = system: Penicillium chrysogenum; assay: Antifungal activity against Penicillium chrysogenum at 100 ug/ml after 48 hrs by agar well diffusion method; assay type: functional; conditions: for zone of inhibition at 100 µg/mL: read-out: DIZ; summary of the method: as §2
[7] = system: Staphylococcus aureus; assay: Antibacterial activity against Staphylococcus aureus at 50 ug/ml after 24 hrs by agar well diffusion method; assay type: functional; conditions: for zone of inhibition at 50 µg/mL: read-out: DIZ; summary of the method: as §1
[8] = system: Klebsiella pneumoniae; assay: Antibacterial activity against Klebsiella pneumoniae at 100 ug/ml after 24 hrs by agar well diffusion method; assay type: functional; conditions: for zone of inhibition at 100 µg/mL: read-out: DIZ; summary of the method: as §1
[9] = system: Penicillium chrysogenum; assay: Antifungal activity against Penicillium chrysogenum at 50 ug/ml after 48 hrs by agar well diffusion method; assay type: functional; conditions: for zone of inhibition at 50 µg/mL: read-out: DIZ; summary of the method: as §2
[10] = system: A549; assay: Cytotoxicity against human A549 cells up to 0.2 mM after 72 hrs by MTT assay
[11] = system: Bacillus subtilis; assay: Antibacterial activity against Bacillus subtilis at 50 ug/ml after 24 hrs by agar well diffusion method; assay type: functional; conditions: for zone of inhibition at 50 µg/mL: read-out: DIZ; summary of the method: as §1
[12] = system: Pseudomonas aeruginosa; assay: Antibacterial activity against Pseudomonas aeruginosa at 50 ug/ml after 24 hrs by agar well diffusion method; assay type: functional; conditions: for zone of inhibition at 50 µg/mL: read-out: DIZ; summary of the method: as §1
[13] = system: Pseudomonas aeruginosa; assay: Antibacterial activity against Pseudomonas aeruginosa at 100 ug/ml after 24 hrs by agar well diffusion method; assay type: functional; conditions: for zone of inhibition at 100 µg/mL: read-out: DIZ; summary of the method: as §1

Compound | zone of inhibition at 100 µg/mL [1] [mm] | zone of inhibition at 50 µg/mL [2] [mm] | zone of inhibition at 100 µg/mL [3] [mm] | zone of inhibition at 100 µg/mL [4] [mm] | zone of inhibition at 50 µg/mL [5] [mm] | zone of inhibition at 100 µg/mL [6] [mm] | zone of inhibition at 50 µg/mL [7] [mm] | zone of inhibition at 100 µg/mL [8] [mm] | zone of inhibition at 50 µg/mL [9] [mm] | Activity [10] | zone of inhibition at 50 µg/mL [11] [mm] | zone of inhibition at 50 µg/mL [12] [mm] | zone of inhibition at 100 µg/mL [13] [mm] | further results
Nn1c(CS(=O)(=O)Nc2ccccc2)nnc1CS(=O)(=O)C1CNN=C1S(=O)(=O)c1ccccc1 (stereo unspecified) | 17 | 17 | 15 | 15 | 13 | 17 | 13 | 19 | 14 | inactive | 15 | 12 | 14 | 
O=S(=O)(/C=C/S(=O)(=O)c1ccccc1)Cc1nnc(CS(=O)(=O)Nc2ccccc2)o1 | 14 |  |  | 13 |  |  | 10 |  |  | inactive | 12 |  |  | diameter of the inhibition zone (DIZ) [2]: inactive; diameter of the inhibition zone (DIZ) [3]: inactive; diameter of the inhibition zone (DIZ) [5]: inactive; diameter of the inhibition zone (DIZ) [6]: inactive; diameter of the inhibition zone (DIZ) [8]: inactive; diameter of the inhibition zone (DIZ) [9]: inactive; diameter of the inhibition zone (DIZ) [12]: inactive; diameter of the inhibition zone (DIZ) [13]: inactive
O=S(=O)(Cc1nnc(CS(=O)(=O)C2CNN=C2S(=O)(=O)c2ccc(Cl)cc2)o1)Nc1ccc(Cl)cc1 (stereo unspecified) | 20 | 22 | 23 | 18 | 20 | 24 | 17 | 24 | 22 | inactive | 17 | 17 | 19 | 
Nn1c(CS(=O)(=O)Nc2ccccc2)nnc1CS(=O)(=O)c1c[nH]nc1S(=O)(=O)c1ccccc1 | 23 | 24 | 23 | 21 | 19 | 23 | 19 | 26 | 20 | inactive | 19 | 15 | 17 | 
O=S(=O)(Cc1nnc(CS(=O)(=O)c2c[nH]nc2S(=O)(=O)c2ccc(Cl)cc2)o1)Nc1ccc(Cl)cc1 | 22 | 23 | 23 | 23 | 20 | 24 | 20 | 24 | 21 | inactive | 21 | 19 | 21 | 
O=S(=O)(Cc1nnc(CS(=O)(=O)c2c[nH]cc2S(=O)(=O)c2ccccc2)s1)Nc1ccccc1 | 20 | 20 | 18 | 17 | 16 | 20 | 15 | 22 | 17 | inactive | 18 | 14 | 15 | 
Cc1ccc(NS(=O)(=O)Cc2nnc(CS(=O)(=O)c3c[nH]nc3S(=O)(=O)c3ccc(C)cc3)o2)cc1 |  |  |  |  |  |  |  |  |  | inactive |  |  |  | diameter of the inhibition zone (DIZ) [1]: inactive; diameter of the inhibition zone (DIZ) [2]: inactive; diameter of the inhibition zone (DIZ) [3]: inactive; diameter of the inhibition zone (DIZ) [4]: inactive; diameter of the inhibition zone (DIZ) [5]: inactive; diameter of the inhibition zone (DIZ) [6]: inactive; diameter of the inhibition zone (DIZ) [7]: inactive; diameter of the inhibition zone (DIZ) [8]: inactive; diameter of the inhibition zone (DIZ) [9]: inactive; diameter of the inhibition zone (DIZ) [11]: inactive; diameter of the inhibition zone (DIZ) [12]: inactive; diameter of the inhibition zone (DIZ) [13]: inactive
